A selection: hits, their analogues and other compounds. The true share with any hit is near 3.5%.
MrgX1 agonist: activates human MrgX1 receptor signaling; B-score at 10 µM; MrgX1-HEK293 cells, Fluo-4 calcium fluorescence, agonist mode; hits give high values; 310,000 tested, 0.44% active;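 active = calcium response B-score plate-corrected fluorescence ratio at least 3 library SD, with starting fluorescence B-score inside 5 SD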
Target sequence (Q96LB2 whole entry, looked up): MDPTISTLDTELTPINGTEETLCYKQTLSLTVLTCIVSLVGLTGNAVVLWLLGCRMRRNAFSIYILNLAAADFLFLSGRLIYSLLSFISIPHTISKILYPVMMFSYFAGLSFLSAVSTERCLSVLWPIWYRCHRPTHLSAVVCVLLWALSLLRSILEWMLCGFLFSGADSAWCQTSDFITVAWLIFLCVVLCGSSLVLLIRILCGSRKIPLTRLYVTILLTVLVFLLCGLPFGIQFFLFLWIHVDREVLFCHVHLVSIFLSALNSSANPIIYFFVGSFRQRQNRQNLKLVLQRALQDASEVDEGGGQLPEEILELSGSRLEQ
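Assay system: stable human MrgX1 HEK293 cell line. Quantity: 15,000 cells per well. Schedule: cells plated overnight, dye loaded 0.5 h 37 °C, 0.5 h room temperature. Detection: Fluo-4 NW calcium-flux fluorescence, kinetic read. Read-out basis: peak-minus-minimum fluorescence over baseline, converted to B scores. Control set: positive and negative control wells on each plate.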
MrgX1 antagonist: antagonists of human MrgX1 receptor; 310,000 tested, 1.3% active; Q96LB2; AID 588676; B-score at 10 µM; MRGX1-HEK293 calcium flux, Fluo-4, BAM8-22 antagonism; hits give low values;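 active = calcium-response B-score plate-corrected more than 3 library SD below zero, starting fluorescence within 5 deviations, no agonist response on first addition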;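 also: peak minus trough fluorescence over baseline after final BAM8-22 challenge near maximal dose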
MrgX1 allo act: allosterically activates human MrgX1 receptor signaling; Q96LB2; MrgX1-HEK293, Fluo-4 calcium flux, FDSS; hits give high values; B-score at 10 µM; 310,000 tested, 0.63% active; AID 588675;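 active = plate-corrected calcium response at least 3 library SD above typical, normal starting fluorescence, not activating the receptor alone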;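 also: compound read alongside a low EC10 to EC30 dose of BAM8-22 agonist; peak minus trough fluorescence over baseline measured at the second addition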
RGS4 pot: RGS4 potentiation or activation | B-score at 10 µM | HEK293 M3R/inducible RGS4, carbachol calcium flux Fluo4; hits give low values | 310,000 tested, 0.92% active;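 active = B-score of the integrated calcium signal more than 4 SD below the library mean, with starting fluorescence not abnormally high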;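 also: negative B-score means reduced calcium response which marks RGS4 activation or potentiation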
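Assay system: Inducible-RGS4 HEK293 cells carrying M3 receptor | Schedule: Compound preincubation 20 min at room temperature before agonist | Signal: Kinetic calcium fluorescence imaging with Fluo4-AM dye, 2 µM | Read-out basis: B score from integrated fluorescence ratio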
RGS4 inh: human RGS4 inhibition. P49798. HEK293 M3R/RGS4 inducible, Fluo-4 calcium flux; hits give high values; triggered by carbachol at its EC20. B-score at 10 µM. 310,000 tested, 0.45% active;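 active = B-score, a plate-corrected calcium signal, over three deviations above library mean, with baseline fluorescence within five deviations of library mean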;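 also: RGS4 expression induced by doxycycline in cells with stable M3 receptor; B-score is computed from the integrated fluorescence ratio over baseline after carbachol; higher B-score means a larger calcium signal and so more RGS4 inhibition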
Target sequence (P49798 whole entry, looked up): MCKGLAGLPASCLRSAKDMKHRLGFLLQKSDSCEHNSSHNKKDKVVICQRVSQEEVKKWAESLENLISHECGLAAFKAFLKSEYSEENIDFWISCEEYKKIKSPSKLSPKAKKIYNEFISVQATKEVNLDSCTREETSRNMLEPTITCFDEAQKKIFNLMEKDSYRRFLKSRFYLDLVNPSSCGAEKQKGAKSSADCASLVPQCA
MrgX1 antag conf: confirmation of human MrgX1 receptor antagonists | shares compounds with MrgX1 antagonist | MrgX1-HEK293, BAM8-22 calcium flux, Fluo-4; hits give low values | remaining BAM8-22 calcium response % of control (hits give low values), % at 10 µM | 2,300 tested, 19% active | AID 602420;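 active = remaining agonist calcium response no higher than 100% minus 3 SD of agonist-only control wells, with starting fluorescence near control levels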;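 also: agonist BAM8-22 given at a near maximal EC90 to ECmax level; peak minus minimum fluorescence divided by baseline after agonist addition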
HEK293 Ca flux: counter-screen for MrgX1 antagonists: effect in parental HEK293 cells; shares compounds with MrgX1 antagonist; Fluo-4 calcium fluorescence, FDSS; fluorescence ratio F(max-min)/F0 at 10 µM; 4,000 tested, 2% active; AID 624111;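 active = duplicate-averaged calcium fluorescence ratio at least three times the standard deviation of buffer wells, a nonspecific response in parental cells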
HEK293 Ca counter: counter-screen for MrgX1 allosteric activators: effect in parental HEK293 cells; shares compounds with MrgX1 antagonist; fluorescence ratio F(max-min)/F0 at 10 µM; 4,000 tested, 0.4% active; parental HEK293 calcium flux, Fluo-4 fluorescence ratio; hits give high values;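 active = calcium fluorescence ratio, averaged over duplicates, at least 3 SD of the buffer-well ratio, meaning a nonspecific response in receptor-free cells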;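 also: untransfected parental HEK293 lacking MrgX1 used as counterscreen for MrgX1 allosteric activators; fluorescence change taken during the second addition on a kinetic imager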
HEK293 Ca cntr2: counter-screen for MrgX1 activators: effect in parental HEK293 cells. shares compounds with MrgX1 antagonist. Fluo-4 calcium fluorescence (FDSS); hits give high values. fluorescence ratio F(max-min)/F0 at 10 µM. 4,000 tested, 8.7% active;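 active = calcium fluorescence ratio at least three times the spread of buffer wells, meaning a non-specific response in parental cells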
Large screens that a line does not name were inactive (follow-up assays come after a bar, where shown).

NC(=O)c1ccccc1NC(=O)CCN1C(=O)c2ccccc2C1=O	MrgX1 antagonist -6.9 | MrgX1 antag conf 85.2% | HEK293 Ca flux inactive | HEK293 Ca counter inactive | HEK293 Ca cntr2 inactive
Cc1ccc(-n2nnc3c(=O)oc4ccccc4c32)cc1	none
N#Cc1c(-c2ccccc2)cc(C2CC2)nc1N	none
Cc1cc(C)c2c(c1)c1nnc(SCCN3CCCCC3)nc1n2C	none (no result: MrgX1 agonist, MrgX1 antagonist, MrgX1 allo act)
NC(=O)c1c(/N=C/c2cccs2)sc2c1CCCC2	none
O=C(Cn1c(C(F)(F)F)nc2ccccc21)Nc1ccccc1N1CCOCC1	MrgX1 antagonist -9.3 | MrgX1 antag conf inactive | HEK293 Ca flux inactive | HEK293 Ca counter inactive | HEK293 Ca cntr2 inactive
CCOC(=O)Nc1ccc2c(c1)N(C(=O)N(C)C)c1ccccc1CC2	none
NS(=O)(=O)c1ccc(N2N=C(c3ccccc3)CC2c2cccc(F)c2)cc1 (configuration not stated)	none
CC(=O)c1ccc(NC(=O)N2C3CCC2CC(O)(c2cccnc2)C3)cc1 (configuration not stated)	none
CC(=O)c1cccc(OCc2cc(C(=O)N3CCSCC3)no2)c1	MrgX1 antagonist -9.04 | MrgX1 antag conf inactive | HEK293 Ca flux inactive | HEK293 Ca counter inactive | HEK293 Ca cntr2 inactive
CSc1ccc(CNC(=O)C2CCC(=O)N(CCc3cccc(F)c3)C2)cc1 (configuration not stated)	none
Cc1onc(-c2c(F)cccc2Cl)c1C(=O)N1CCc2ccccc2C1	none
CN(C)S(=O)(=O)c1cccc(NC(=O)c2ccc(COc3ccccc3)cc2)c1	MrgX1 antagonist -4.8, RGS4 pot -7.22 | MrgX1 antag conf 56.8% | HEK293 Ca flux inactive | HEK293 Ca counter inactive | HEK293 Ca cntr2 inactive
Cc1cc(C)nc(N(C#N)Cc2cccc3ccccc23)n1	none
Cc1ccccc1OCC(=O)Nc1nnc(COc2ccccc2)s1	MrgX1 antagonist -8.2 | MrgX1 antag conf inactive | HEK293 Ca flux inactive | HEK293 Ca counter inactive | HEK293 Ca cntr2 inactive
O=C(O)CCn1c(SCc2cccc3ccccc23)nc2ccccc21	none
Cn1c(N)c(C(=O)COC(=O)[C@@H]2CCCN2S(=O)(=O)c2ccc(Cl)cc2)c(=O)n(C)c1=O	MrgX1 antagonist -6.1 | MrgX1 antag conf inactive | HEK293 Ca flux inactive | HEK293 Ca counter inactive | HEK293 Ca cntr2 inactive
O=c1cc(N2CCCCC2)nc2n1CCCS2	MrgX1 antagonist -5.4 | MrgX1 antag conf inactive | HEK293 Ca flux inactive | HEK293 Ca counter inactive | HEK293 Ca cntr2 inactive
C=CCC(C(=O)OC)(C(=O)OC)c1ccccc1[N+](=O)[O-]	none
Cc1ccc(S(=O)(=O)N2CCC(C(N)=O)CC2)cc1[N+](=O)[O-]	none
CC(=O)NC1C(=O)N(CCN2CCOCC2)c2ccc(Br)cc21 (configuration not stated)	MrgX1 antagonist -9.32 | MrgX1 antag conf inactive | HEK293 Ca flux inactive | HEK293 Ca counter inactive | HEK293 Ca cntr2 47.1
CC(=O)c1c[nH]c2ccc(C)cc2c1=O	MrgX1 antagonist -4.9 | MrgX1 antag conf 70% | HEK293 Ca flux inactive | HEK293 Ca counter inactive | HEK293 Ca cntr2 inactive
O=C(Nc1ccc(F)cc1)Nc1ccc2c(c1)OCO2	MrgX1 antagonist -4.77 | MrgX1 antag conf inactive | HEK293 Ca flux inactive | HEK293 Ca counter inactive | HEK293 Ca cntr2 inactive
CNC(=O)c1c(NC(=O)c2ccc(S(=O)(=O)N3CCCc4ccccc43)cc2)sc2c1CCN(C)C2	MrgX1 antagonist -5.5 | MrgX1 antag conf inactive | HEK293 Ca flux 0.658 | HEK293 Ca counter inactive | HEK293 Ca cntr2 49
COC(=O)c1ccc(SCC(=O)NCc2ccccc2)c([N+](=O)[O-])c1	none

Source: PubChem BioAssay
